Measurements published in ChEMBL document CHEMBL1153207, “Continued exploration of the triazolopyridine scaffold as a platform for p38 MAP kinase inhibition” (Bioorg Med Chem Lett, 2010).

Key:
[1] = target: Mitogen-activated protein kinase 14 (Homo sapiens, UniProt Q16539); assay: Inhibition of p38 alpha
[2] = Metabolic stability in rat liver microsomes at 2 uM; format: ADME, Microsome; details: read-out: Stability
[3] = Metabolic stability in human liver microsomes at 2 uM; format: ADME, Microsome; details: read-out: Stability
Rattus norvegicus = assay: Inhibition of LPS-stimulated TNFalpha release Lewis rat at 5 mg/kg after 4 hrs by ELISA; format: functional
In short: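 Male Lewis rats were pre-dosed with compound at set times before an iv lipopolysaccharide challenge. Blood was taken 1.5 h after challenge and TNF-α levels were measured by ELISA.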

Chain of Mitogen-activated protein kinase 14 (Q16539 whole entry): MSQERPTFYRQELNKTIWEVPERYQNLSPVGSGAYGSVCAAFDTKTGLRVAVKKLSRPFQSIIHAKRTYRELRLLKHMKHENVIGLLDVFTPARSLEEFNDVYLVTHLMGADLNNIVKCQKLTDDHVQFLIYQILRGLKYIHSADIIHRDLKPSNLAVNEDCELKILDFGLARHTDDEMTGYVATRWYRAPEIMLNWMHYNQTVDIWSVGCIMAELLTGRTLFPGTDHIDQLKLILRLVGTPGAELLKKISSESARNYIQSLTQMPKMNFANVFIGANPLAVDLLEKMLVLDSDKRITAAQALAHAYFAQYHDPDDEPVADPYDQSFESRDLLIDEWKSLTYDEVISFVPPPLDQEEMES

| Structure (SMILES) | IC50 [1] [nM] | remaining at 2 µM [2] [%] | remaining at 2 µM [3] [%] | inhibition in vivo at 5 mg/kg (Rattus norvegicus) [%] |
| --- | --- | --- | --- | --- |
| Fc1ccc(Sc2ccc3nnc(-c4ccc(F)cc4F)n3c2)c(F)c1 | 7.2 | – | – | – |
| CC(C)c1nnc2cc(Cl)c(Sc3ccc(F)cc3F)cn12 | – | 37 | 71 | – |
| CC(C)c1nnc2ccc(Sc3ccc(F)cc3F)cn12 | – | 46 | 89 | 61 |
| O=C(O)c1ccc(-c2nnc3ccc(Sc4ccc(F)cc4F)cn23)cc1 | 1170 | – | – | – |
| CC(C)c1nnc2ccc(Sc3ccc(F)cc3C(F)(F)F)cn12 | > 10000 | – | – | – |
| COC(=O)c1ccc(-c2nnc3ccc(Sc4ccc(F)cc4F)cn23)cc1 | 322 | – | – | – |
| Fc1ccc(Sc2ccc3nnc(C4CCNCC4)n3c2)c(F)c1 | 3770 | – | – | – |
| CC(C)c1nnc2ccc(Sc3ccc(F)cc3F)c(Cl)n12 | – | 23 | 65 | – |
| CC(C)c1nnc2ccc(Sc3ccc(Br)cc3C(F)(F)F)cn12 | > 10000 | – | – | – |
| CC(C)c1nnc2ccc(C(=O)c3ccc(F)cc3F)cn12 | 1050 | 88 | 74 | – |
| CC(C)c1nnc2ccc(C(=O)Nc3cc(F)cc(F)c3)cn12 | > 10000 | – | – | – |
| CC(C)c1nnc2ccc(C(=O)Cc3cc(F)cc(F)c3)cn12 | 7370 | – | – | – |
| CC(C)c1nnc2cc(Cl)c(Sc3ccc(F)cc3F)c(Cl)n12 | – | 20 | 39 | – |
| CC(C)c1nnc2ccc(Sc3ccc(Cl)cc3Cl)cn12 | 8240 | – | – | – |
| CC(C)c1nnc2ccc([S+]([O-])c3ccc(F)cc3F)cn12 (centres undefined) | – | 100 | 100 | – |
| CC(C)c1nnc2cc(Cl)c(Sc3ccc(F)cc3F)c(Br)n12 | – | 9 | 24 | – |
| CC(C)c1nnc2ccc(CCc3ccc(F)cc3F)cn12 | 85 | 54 | 53 | – |
| CC(C)c1nnc2ccc(S(=O)(=O)c3ccc(F)cc3F)cn12 | > 10000 | – | – | – |
